Measurements as given in ChEMBL document CHEMBL1124453, “18-cycloalkyl analogues of enisoprost” (1989).

Legend:
[1] = system: Canis familiaris; test: Activity for gastric antisecretory activity in dogs by intrapouch administration and the value ranges between 0.083-0.094; assay type: functional; conditions: Canis lupus familiaris, Stomach
Procedure, shortened: (§1)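 Adult female beagles (6-11 kg) with innervated Pavlov pouches, fasted 24 h with water available. Prostaglandin in isosmotic phosphate buffer pH 7.4 (≤20% ethanol) or vehicle given into the pouch via Thomas cannula after a 30-min basal collection. Canned food fed 30 min later. Juice collected at 30-min intervals for 4 h; acid output = volume × acidity.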

[2] = system: Rattus norvegicus; test: Activity for diarrheagenic effect in rats by intragastric administration and the value ranges between 106-698; assay type: functional; conditions: po
Procedure, shortened: (§2)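 Adult male Charles River rats (210–230 g), individually housed, fasted 24 h with water ad libitum. Logarithmically graded prostaglandin doses given orally (intragastric), N = 6-12 per group. Diarrhea scored all-or-none over 8 h after dosing. Prostaglandin stock 1 mg/mL in absolute ethanol, diluted in phosphate buffer pH 7.4 to at most 20% ethanol.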

[3] = system: Canis familiaris; test: Activity for gastric antisecretory activity in dogs by intrapouch administration and the value ranges between 63.2-76.9; assay type: functional; conditions: Canis lupus familiaris, Stomach; procedure, shortened: as §1
[4] = system: Rattus norvegicus; test: Activity for diarrheagenic effect in rats by intragastric administration; assay type: functional; conditions: po; procedure, shortened: as §2
[5] = system: Canis familiaris; test: Activity for gastric antisecretory activity in dogs by intrapouch administration and the value ranges between 0.06-0.12; assay type: functional; conditions: Canis lupus familiaris, Stomach; procedure, shortened: as §1
[6] = system: Rattus norvegicus; test: Activity for diarrheagenic effect in rats by intragastric administration and the value ranges between 947-1848; assay type: functional; conditions: po; procedure, shortened: as §2
[7] = system: Canis familiaris; test: Activity for gastric antisecretory activity in dogs by intrapouch administration; assay type: functional; conditions: Canis lupus familiaris, Stomach; procedure, shortened: as §1
[8] = system: Canis familiaris; test: Activity for gastric antisecretory activity in dogs by intrapouch administration and the value ranges between 0.069-0.096; assay type: functional; conditions: Canis lupus familiaris, Stomach; procedure, shortened: as §1
[9] = system: Rattus norvegicus; test: Activity for diarrheagenic effect in rats by intragastric administration and the value ranges between 141-1134; assay type: functional; conditions: po; procedure, shortened: as §2
[10] = system: Canis familiaris; test: No inhibitory activity (3 ug/kg) for gastric antisecretory activity in dogs by intrapouch administration; assay type: functional, Canis lupus familiaris, Stomach
Procedure, shortened: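 Food-stimulated Pavlov-pouch beagles were dosed intrapouch, highest dose tested 3.0 µg/kg, in phosphate buffer pH 7.4 with at most 20% ethanol. Gastric juice was collected at 30-min intervals for 4 h after feeding. Percent reduction of total acid output (volume × acidity) from control was calculated.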

[11] = system: Canis familiaris; test: Activity for gastric antisecretory activity in dogs by intrapouch administration and the value ranges between 0.017-0.032; assay type: functional; conditions: Canis lupus familiaris, Stomach; procedure, shortened: as §1
[12] = system: Rattus norvegicus; test: Activity for diarrheagenic effect in rats by intragastric administration and the value ranges between 37-77; assay type: functional; conditions: po; procedure, shortened: as §2

`COC(=O)CC/C=C\CC[C@H]1C(=O)C[C@@H](O)[C@@H]1/C=C/CC(C)(O)CCC1CC1` (stereo partly drawn) showed an ED50 [1] of 0.09 µg/kg and an ED50 [2] of 273 µg/kg.
For `COC(=O)CC/C=C\CC[C@H]1C(=O)C[C@@H](O)[C@@H]1/C=C/CC(C)(O)CCC1CCCCC1` (stereo partly drawn), the ED50 [3] was 70 µg/kg and the ED50 [4] was greater than 3160 µg/kg.
`COC(=O)CC/C=C\CC[C@H]1C(=O)C[C@@H](O)[C@@H]1/C=C/CC(C)(O)CCC1CCCC1` (stereo partly drawn) gave an ED50 [5] of 0.09 µg/kg and an ED50 [6] of 1310 µg/kg.
`COC(=O)CC/C=C\CC[C@H]1C(=O)C[C@@H](O)[C@@H]1/C=C/CC(C)(O)CCC1CCCCCC1` (stereo partly drawn) showed an ED50 [7] of roughly 95 µg/kg and an ED50 [4] greater than 3160 µg/kg.
Work on `COC(=O)CC/C=C\CC[C@H]1C(=O)C[C@@H](O)[C@@H]1/C=C/CC(C)(O)CCC1CCC1` (stereo partly drawn) yielded an ED50 [8] of 0.09 µg/kg and an ED50 [9] of 316 µg/kg.
In the case of `COC(=O)CC/C=C\CC[C@H]1C(=O)C[C@@H](O)[C@@H]1/C=C/CC(C)(O)CCCCO` (stereo partly drawn), the Inhibition [10] is reported as 0%.
Compound `CCCCC(C)(O)C/C=C/[C@H]1[C@H](O)CC(=O)[C@@H]1CC/C=C\CCC(=O)OC` (stereo partly drawn) [ENISOPROST] has an ED50 [11] of 0.023 µg/kg and an ED50 [12] of 49 µg/kg.
